# Results of several laboratories.
# Cell line: Vero
# Read-out: cell growth or viability
SMILES,test,conditions,IC50 [µM]
OC(Cn1cncn1)(Cn1cncn1)c1ccc(F)cc1F,MTT,24 h,173
O=c1nc(-c2ccc(Nc3nnc(-c4ccc(Cl)cc4)c4ccccc34)cc2)cc(-c2ccccc2)[nH]1,,,4
Cc1ccc2c(-c3cc4c(CNCc5cccnc5)cnc(C)c4o3)cc(=O)oc2c1C,MTT,72 h,98.5
Oc1ccccc1C1CC(c2ccc(Nc3nnc(-c4ccc(Cl)cc4)c4ccccc34)cc2)=NN1 (stereo not drawn),,,4.11
COc1cc(NC(=O)C2=C(C)NC(C)=C(C(=O)Nc3cc(OC)c(Cl)cc3OC)C2c2ccco2)c(OC)cc1Cl,MTT,,69.8
O=c1nc(-c2ccc(Nc3nnc(-c4ccc(Cl)cc4)c4ccccc34)cc2)cc(-c2ccc(Cl)cc2)[nH]1,,,3
Cc1cc(C)n(-c2ccc(NC(=O)Cn3c(=O)c4cc(I)ccc4n(Cc4ccccc4)c3=O)cc2)n1,,,45.5
COc1ccc(NC(=O)C2=C(C)NC(C)=C(C(=O)Nc3cc(OC)c(Cl)cc3OC)C2c2ccccc2)c(OC)c1 (stereo not drawn),MTT,,59.6
CNC(=O)c1ccc(NC(=O)Cn2c(=O)c3cc(I)ccc3n(Cc3ccccc3)c2=O)cc1,,,46.9
O=C(CN1C(=O)SC(=Cc2ccc(Cl)cc2Cl)C1=O)Nc1ccc(C(=O)NNC(=O)c2ccccc2)cc1,MTS,,3.97
CCOC(=O)c1ccc(NC(=O)Cn2c(=O)c3cc(I)ccc3n(Cc3ccccc3)c2=O)cc1,,,49.1
C#Cc1cccc(Nc2ncnc3cc(OCCOC)c(OCCOC)cc23)c1,MTT,72 h,67
COc1cc(NC(=O)C2=C(C)NC(C)=C(C(=O)Nc3cc(OC)c(Cl)cc3OC)C2c2ccccc2)c(OC)cc1Cl,MTT,,42.2
C=CCn1c(=O)n(CC(=O)Nc2ccc(-n3nc(C)cc3C)cc2)c(=O)c2cc(I)ccc21,,,43.4
COc1ccc(NC(=O)C2=C(C)NC(C)=C(C(=O)Nc3cc(OC)c(Cl)cc3OC)C2c2ccco2)c(OC)c1 (stereo not drawn),MTT,,68.1
Clc1ccc(-c2nnc(Nc3ccc(C4=NNC(c5ccc(Cl)cc5)C4)cc3)c3ccccc23)cc1 (stereo not drawn),,,4.25
Cc1ncc(CN2CCN(Cc3ccccn3)CC2)c2cc(C(=O)c3ccc4c(c3)OCCO4)oc12,MTT,72 h,50.1
COc1ccc(NC(=O)C2=C(C)NC(C)=C(C(=O)Nc3cc(OC)c(Cl)cc3OC)C2c2ccc(Cl)cc2)c(OC)c1 (stereo not drawn),MTT,,54
